What all share (type): cell-based
In assay [1] the target is T1, Vitamin D3 receptor (Homo sapiens) (UniProt P11473).
T1 sequence (whole entry): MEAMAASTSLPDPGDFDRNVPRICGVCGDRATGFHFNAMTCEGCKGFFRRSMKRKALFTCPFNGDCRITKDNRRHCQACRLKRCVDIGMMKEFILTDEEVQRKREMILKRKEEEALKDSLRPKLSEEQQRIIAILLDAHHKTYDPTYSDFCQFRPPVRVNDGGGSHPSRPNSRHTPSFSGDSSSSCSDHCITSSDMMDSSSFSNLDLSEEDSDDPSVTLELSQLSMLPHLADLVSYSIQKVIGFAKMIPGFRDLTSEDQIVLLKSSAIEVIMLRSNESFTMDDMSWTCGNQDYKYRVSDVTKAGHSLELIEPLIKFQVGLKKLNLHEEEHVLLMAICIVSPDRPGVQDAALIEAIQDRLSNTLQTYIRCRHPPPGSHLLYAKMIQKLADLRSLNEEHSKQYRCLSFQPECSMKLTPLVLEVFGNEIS
In words: Downregulation of VDR expression in human MCF7 cells at 1 uM after 6 hrs by Western blot method relative to lamin B. The gist of the method:
(§1)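 MCF-7 cells kept in DMEM with 10% FBS, kanamycin and 10 μg/mL insulin, then exposed to compounds for 6 h. Lysates made in SDS buffer (0.1 M Tris-HCl pH 8.0, 10% glycerol, 1% SDS), boiled, BCA-normalized and run on SDS-PAGE. Blots probed with anti-ERα, AR, AhR or VDR and β-actin or lamin B. Chemiluminescence quantified as target/loading-protein ratio; means ± S.E., n=3.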

For assay [2], the target named is T2, Estrogen receptor (Homo sapiens) (UniProt P03372).
T2 sequence (whole entry): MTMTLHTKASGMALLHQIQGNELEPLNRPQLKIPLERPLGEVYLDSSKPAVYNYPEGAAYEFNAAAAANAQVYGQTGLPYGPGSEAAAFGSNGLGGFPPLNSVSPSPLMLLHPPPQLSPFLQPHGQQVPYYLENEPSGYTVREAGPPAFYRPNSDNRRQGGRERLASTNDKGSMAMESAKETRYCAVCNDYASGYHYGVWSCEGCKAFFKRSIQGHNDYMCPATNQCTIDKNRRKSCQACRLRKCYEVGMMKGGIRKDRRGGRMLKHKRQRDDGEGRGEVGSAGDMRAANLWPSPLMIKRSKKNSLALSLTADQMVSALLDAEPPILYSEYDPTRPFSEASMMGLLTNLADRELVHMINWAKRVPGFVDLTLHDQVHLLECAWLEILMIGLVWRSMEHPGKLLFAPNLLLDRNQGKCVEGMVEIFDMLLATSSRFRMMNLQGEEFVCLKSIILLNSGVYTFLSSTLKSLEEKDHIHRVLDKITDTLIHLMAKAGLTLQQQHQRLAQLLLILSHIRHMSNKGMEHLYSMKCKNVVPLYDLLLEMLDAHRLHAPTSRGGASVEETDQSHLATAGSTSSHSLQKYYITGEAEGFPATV
In words: Downregulation of ERalpha expression in human MCF7 cells at 1 uM after 6 hrs by Western blot method relative to beta-actin. The gist of the method:
as §1
(In general: A western blot detects proteins with antibodies after separation by electrophoresis.)

For assay [3], the target named is T3, Androgen receptor (Homo sapiens) (UniProt P10275).
T3 sequence (whole entry): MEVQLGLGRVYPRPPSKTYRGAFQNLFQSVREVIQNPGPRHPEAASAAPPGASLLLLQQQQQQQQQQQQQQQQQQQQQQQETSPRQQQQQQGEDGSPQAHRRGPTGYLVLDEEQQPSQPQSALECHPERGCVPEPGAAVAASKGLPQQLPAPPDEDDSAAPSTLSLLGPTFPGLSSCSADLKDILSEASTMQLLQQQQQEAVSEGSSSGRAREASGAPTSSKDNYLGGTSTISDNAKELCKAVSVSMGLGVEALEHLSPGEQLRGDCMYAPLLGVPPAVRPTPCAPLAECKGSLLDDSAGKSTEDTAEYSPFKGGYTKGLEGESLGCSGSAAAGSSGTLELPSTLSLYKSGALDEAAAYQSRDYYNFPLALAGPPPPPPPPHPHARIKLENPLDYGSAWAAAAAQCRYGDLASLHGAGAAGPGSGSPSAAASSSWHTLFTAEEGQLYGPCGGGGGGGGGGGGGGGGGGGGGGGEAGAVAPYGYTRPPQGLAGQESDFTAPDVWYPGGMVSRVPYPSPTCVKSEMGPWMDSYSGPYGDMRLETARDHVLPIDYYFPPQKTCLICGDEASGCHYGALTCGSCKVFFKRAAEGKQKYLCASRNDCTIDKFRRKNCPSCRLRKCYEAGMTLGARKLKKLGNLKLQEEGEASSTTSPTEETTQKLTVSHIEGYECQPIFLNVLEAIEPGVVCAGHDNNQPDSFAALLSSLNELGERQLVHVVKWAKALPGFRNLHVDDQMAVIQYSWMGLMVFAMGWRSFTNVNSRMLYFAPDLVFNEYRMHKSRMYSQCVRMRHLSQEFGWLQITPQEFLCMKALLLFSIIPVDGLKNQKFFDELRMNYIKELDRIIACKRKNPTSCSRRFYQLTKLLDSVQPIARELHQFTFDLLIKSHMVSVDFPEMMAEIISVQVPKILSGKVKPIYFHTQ
In words: Downregulation of androgen receptor expression in human MCF7 cells at 10 uM after 6 hrs by Western blot method relative to lamin B. The gist of the method:
as §1

The target of assay [4] is T3, Androgen receptor (Homo sapiens). In words: Downregulation of androgen receptor expression in human MCF7 cells at 3 uM after 6 hrs in presence of proteasome inhibitor MG132 by Western blot method relative to lamin B. A digest of the protocol:
as §1

Assay [5] concerns the target T1, Vitamin D3 receptor (Homo sapiens). Description: Downregulation of VDR expression in human MCF7 cells at 1 uM after 6 hrs in presence of proteasome inhibitor MG132 by Western blot method relative to lamin B. A digest of the protocol:
as §1

As to `CCCCCCCCCCNCCOc1ccc(C(CCC)(CCC)c2ccc(O)c(C)c2)cc1C`, the Activity in assay [1] is 100%; in assay [2], 76%; in assay [3], 98%; in assay [4] it was 78%; in assay [5], 98%.

Source of the values: ChEMBL document CHEMBL4138058, “Design and synthesis of novel selective estrogen receptor degradation inducers based on the diphenylheptane skeleton” (Medchemcomm, 2017).
